According to ChEMBL document CHEMBL1126715, “Synthesis and tissue distribution of (m-[125I]iodobenzyl)trozamicol ([125I]MIBT): potential radioligand for mapping central cholinergic innervation” (J Med Chem, 1993):

Tests used:
[1] = organism: Rattus norvegicus; assay: Tissue distribution in rat kidney after 180 minutes (n=3); type: ADME, organism-based; settings: in vivo, 3 h
How it was run: (§1)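 Male Wistar rats (200-350 g) under ether anesthesia; radiotracer (3-5 μCi in 0.1 mL 50% aqueous ethanol) given iv. At 5, 30, 60 and 180 min, blood was drawn by cardiac puncture and animals were killed by cardiectomy. Organs were weighed and γ-counted against a 1:100 dilution of the injected dose. Results are given as % injected dose/g tissue; ratios are taken between tissue levels.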

[2] = organism: Rattus norvegicus; assay: Tissue distribution in rat kidney after 5 minutes (n=3); type: ADME, organism-based; settings: in vivo; how it was run: as §1
[3] = organism: Rattus norvegicus; assay: Tissue distribution in rat kidney after 60 minutes (n=3); type: ADME, organism-based; settings: in vivo, 1 h; how it was run: as §1
[4] = organism: Rattus norvegicus; assay: Tissue distribution in rat liver after 60 minutes (n=3); type: ADME, organism-based; settings: in vivo, 1 h; how it was run: as §1
[5] = organism: Rattus norvegicus; assay: Tissue distribution in rat lung after 180 minutes (n=3); type: ADME, organism-based; settings: in vivo, 3 h
How it was run: (§2)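 Male Wistar rats (200-350 g) under ether, iv [125I]tracer (3-5 μCi in 0.1 mL 50% aqueous EtOH). At 5, 30, 60 or 180 min, blood taken by cardiac puncture and the rat killed by cardiectomy. Organs weighed and γ-counted against 1:100 dilutions of the injected dose; results in % injected dose/g, with range.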

[6] = organism: Rattus norvegicus; assay: Tissue distribution in rat muscle after 180 minutes (n=3); type: ADME, organism-based; settings: in vivo, 3 h; how it was run: as §1
[7] = organism: Rattus norvegicus; assay: Tissue distribution in rat spleen after 30 minutes (n=3); type: ADME, organism-based; settings: in vivo, 0.5 h; how it was run: as §1
[8] = organism: Rattus norvegicus; assay: Tissue distribution in rat spleen after 5 minutes (n=3); type: ADME, organism-based; settings: in vivo; how it was run: as §2
[9] = organism: Rattus norvegicus; assay: Tissue distribution in rat spleen after 60 minutes (n=3); type: ADME, organism-based; settings: in vivo, 1 h; how it was run: as §1
[10] = organism: Rattus norvegicus; assay: Tissue distribution in rat thyroid after 30 minutes (n=3); type: ADME, organism-based, Thyroid gland; settings: in vivo, 0.5 h; how it was run: as §1
[11] = organism: Rattus norvegicus; assay: Tissue distribution in rat thyroid after 5 minutes (n=3); type: ADME, organism-based, Thyroid gland; settings: in vivo; how it was run: as §2
[12] = organism: Rattus norvegicus; assay: Regional kinetics in the remainder of rat brain at 30 minutes; type: ADME, organism-based; settings: in vivo, 0.5 h
How it was run: (§3)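 Male Wistar rats (n = 4 per time point) under ether received (+)-radiotracer iv (2 μCi in 100 μL 50% aqueous EtOH). They were killed at 30, 120 or 180 min. Brains were partially frozen and dissected into striatum, cerebellum, cortex and remainder. Regions were γ-counted against injected-dose dilutions and expressed as % injected dose/g tissue.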

[13] = organism: Rattus norvegicus; assay: Tissue distribution in rat blood after 180 minutes (n=3); type: ADME, organism-based; settings: in vivo, 3 h; how it was run: as §1
[14] = organism: Rattus norvegicus; assay: Tissue distribution in rat blood after 30 minutes (n=3); type: ADME, organism-based; settings: in vivo, 0.5 h; how it was run: as §1
[15] = organism: Rattus norvegicus; assay: Tissue distribution in rat brain after 180 minutes (n=3); type: ADME, organism-based; settings: in vivo, 3 h; how it was run: as §2
[16] = organism: Rattus norvegicus; assay: Tissue distribution in rat gonads after 180 minutes (n=3); type: ADME, organism-based, Gonad; settings: in vivo, 3 h; how it was run: as §1
[17] = organism: Rattus norvegicus; assay: Effect of vesamicol on the accumulation in rat blood [0.05 (0.04-0.06)]; type: ADME, organism-based; settings: in vivo
How it was run: (§4)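 Male Wistar rats (n = 4/group) given iv vehicle (100 μL 50% aqueous EtOH) or dl-vesamicol (1.01 μmol/kg); 15 min later iv radiotracer (2.0 μCi in 100 μL 50% aqueous EtOH); killed 30 min post-tracer. Blood by cardiac puncture, organs weighed and γ-counted vs 1:100 injected-dose dilution; % dose/g tissue (range); tissue/blood ratios.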

[18] = organism: Rattus norvegicus; assay: Tissue distribution in rat gonads after 30 minutes (n=3); type: ADME, organism-based, Gonad; settings: in vivo, 0.5 h; how it was run: as §1
[19] = organism: Rattus norvegicus; assay: Tissue distribution in rat gonads after 5 minutes (n=3); type: ADME, organism-based, Gonad; settings: in vivo; how it was run: as §1
[20] = organism: Rattus norvegicus; assay: Tissue distribution in rat heart after 180 minutes (n=3); type: ADME, organism-based; settings: in vivo, 3 h; how it was run: as §1
[21] = organism: Rattus norvegicus; assay: Effect of vesamicol on the accumulation in rat gonads [0.15 (0.14-0.15)]; type: ADME, organism-based; settings: in vivo; how it was run: as §4
[22] = organism: Rattus norvegicus; assay: Effect of vesamicol on the accumulation in rat heart [0.25 (0.21-0.30)]; type: ADME, organism-based; settings: in vivo
How it was run: (§5)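 Male Wistar rats. Pretreatment at t = 0 was iv vehicle (50% aqueous EtOH) or iv dl-vesamicol (1.01 μmol/kg). At 15 min, iv [125I]tracer (2.0 μCi in 100 μL 50% aqueous EtOH) was given; rats were killed 30 min later. Tissues were weighed and γ-counted, and values expressed as % injected dose/g; n = 4 per group.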

[23] = organism: Rattus norvegicus; assay: Effect of vesamicol on the accumulation in rat kidney [1.76 (1.55-2.08)]; type: ADME, organism-based; settings: in vivo; how it was run: as §4
[24] = organism: Rattus norvegicus; assay: Effect of vesamicol on the accumulation in rat lung [1.56 (1.28-1.90)]; type: ADME, organism-based; settings: in vivo; how it was run: as §4
[25] = organism: Rattus norvegicus; assay: Regional kinetics in the rat brain caudate-putamen at 180 minutes; type: ADME, organism-based; settings: in vivo, 3 h; how it was run: as §3
[26] = organism: Rattus norvegicus; assay: Regional kinetics in the rat brain caudate-putamen at 30 minutes; type: ADME, organism-based; settings: in vivo, 0.5 h; how it was run: as §3
[27] = organism: Rattus norvegicus; assay: Regional kinetics in the rat brain cortex at 120 minutes; type: ADME, organism-based; settings: in vivo, 2 h; how it was run: as §3
[28] = organism: Rattus norvegicus; assay: Regional kinetics in the rat brain cortex at 180 minutes; type: ADME, organism-based; settings: in vivo, 3 h
How it was run: (§6)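 Male Wistar rats under ether anaesthesia, iv (+)-[125I]tracer (2 μCi in 100 μL 50% aqueous EtOH); killed at 30, 120 or 180 min. Brains partially frozen and dissected into striatum, cerebellum, cortex and remainder, then counted for radioactivity. Results are % injected dose/g, calculated against counted dilutions of the injected dose.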

[29] = organism: Rattus norvegicus; assay: Regional kinetics in the rat brain cortex at 30 minutes; type: ADME, organism-based; settings: in vivo, 0.5 h; how it was run: as §6
[30] = organism: Rattus norvegicus; assay: Regional kinetics in the remainder of rat brain at 120 minutes; type: ADME, organism-based; settings: in vivo, 2 h; how it was run: as §3
[31] = organism: Rattus norvegicus; assay: Effect of vesamicol on the accumulation in rat spleen [0.97 (0.89-1.04)]; type: ADME, organism-based; settings: in vivo; how it was run: as §4
[32] = organism: Rattus norvegicus; assay: Effect of vesamicol on the accumulation in rat thyroid [1.77 (1.47-1.93)]; type: ADME, organism-based, Thyroid gland; settings: in vivo; how it was run: as §5
[33] = organism: Rattus norvegicus; assay: Ratio of effect haloperidol on regional distribution between rat brain caudate and cerebellum; type: ADME, organism-based; settings: in vivo
[34] = organism: Rattus norvegicus; assay: Ratio of effect haloperidol on regional distribution between rat brain caudate and cortex; type: ADME, organism-based; settings: in vivo
[35] = organism: Rattus norvegicus; assay: Ratio of regional kinetics between rat brain caudate and cerebellum at 180 minutes; type: ADME, organism-based; settings: in vivo, 3 h
How it was run: (§7)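 Male Wistar rats (n = 4/group) under ether anesthesia, iv (+)-[125I]MIBT (2 μCi in 100 μL 50% aqueous EtOH); killed at 30, 120, 180 min. Brains partially frozen, dissected into striatum, cerebellum, cortex and remainder; radioactivity counted, % dose/g vs injected-dose dilutions; caudate/cortex and caudate/cerebellum ratios.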

[36] = organism: Rattus norvegicus; assay: Ratio of regional kinetics between rat brain caudate and cortex at 120 minutes; type: ADME, organism-based; settings: in vivo, 2 h; how it was run: as §7
[37] = organism: Rattus norvegicus; assay: Effect of 4-aminobenzovesamicol on the regional distribution of compound in the rat brain cortex (n=4) [0.23 (0.19-0.25)]; type: ADME, organism-based; settings: in vivo
[38] = organism: Rattus norvegicus; assay: Effect of haloperidol on the regional distribution of compound in the rat brain caudate-putamen (n=4) [0.75 (0.60-0.85)]; type: ADME, organism-based; settings: in vivo
[39] = organism: Rattus norvegicus; assay: Effect of haloperidol on the regional distribution of compound in the rat cerebellum (n=4) [0.22 (0.18-0.24)]; type: ADME, organism-based; settings: in vivo
[40] = organism: Rattus norvegicus; assay: Ratio of tissue distribution between rat heart and blood after 60 min; type: ADME, organism-based; settings: other tissue, 1 h; how it was run: as §1
[41] = organism: Rattus norvegicus; assay: Ratio of regional kinetics between rat brain caudate and cortex at 180 minutes; type: ADME, organism-based; settings: in vivo, 3 h; how it was run: as §7
[42] = organism: Rattus norvegicus; assay: Ratio of tissue distribution between rat brain and blood after 30 min; type: ADME, organism-based; settings: 0.5 h
How it was run: (§8)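 Male Wistar rats (200-350 g) under ether anesthesia, iv radiotracer (3-5 μCi in 0.1 mL 50% aqueous ethanol). At 5, 30, 60, 180 min blood taken by cardiac puncture, animal killed by cardiectomy; organs weighed, γ-counted against 1:100 injected-dose dilution; % injected dose/g tissue; brain/blood ratio.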

[43] = Ratio of tissue distribution between rat brain and blood after 5 min; type: ADME, organism-based; settings: brain and blood; how it was run: as §8
[44] = organism: Rattus norvegicus; assay: Tissue distribution in rat thyroid after 60 minutes (n=3); type: ADME, organism-based, Thyroid gland; settings: in vivo, 1 h; how it was run: as §1

O[C@@H]1CCN(Cc2cccc([125I])c2)C[C@H]1N1CCC(c2ccccc2)CC1 (stereo in doubt; (+))
Dose/g [1]: 0.5% | Dose/g [2]: 2.25% | Dose/g [3]: 0.87% | Dose/g [4]: 1.91% | Dose/g [5]: 0.39% | Dose/g [6]: 0.08% | Dose/g [7]: 1.07% | Dose/g [8]: 0.76% | Dose/g [9]: 0.86% | Dose/g [10]: 2.33% | Dose/g [11]: 1.6% | Dose/g [12]: 0.59% | Dose/g [13]: 0.07% | Dose/g [14]: 0.12% | Dose/g [15]: 0.15% | Dose/g [16]: 0.16% | Dose/g [17]: 0.05% | Dose/g [18]: 0.15% | Dose/g [19]: 0.13% | Dose/g [20]: 0.1% | Dose/g [21]: 0.15% | Dose/g [22]: 0.24% | Dose/g [23]: 0.91% | Dose/g [24]: 1.59% | Dose/g [25]: 0.49% | Dose/g [26]: 0.64% | Dose/g [27]: 0.4% | Dose/g [28]: 0.25% | Dose/g [29]: 0.65% | Dose/g [30]: 0.4% | Dose/g [31]: 0.97% | Dose/g [32]: 2.02% | Ratio [33]: 10.97 | Ratio [34]: 4.82 | Ratio [35]: 2.95 | Ratio [36]: 1.68 | Dose/g [37]: 0.15% | Dose/g [38]: 0.99% | Dose/g [39]: 0.09% | Ratio [40]: 1.7 | Ratio [41]: 1.93 | Ratio [42]: 3.18 | Kp at 5 min [43]: 2.33 | Dose/g [44]: 4.59%
